From publication PMC10546487 (Journal of medicinal chemistry, 2022)
Read-outs that look alike come from different tables or passages of the source.

Key:
DOR [1] = target: T1, DOR (Mus musculus, UniProt P32300); assay: Radioligand competition binding assay, DOR
mice = assay: Warm-water tail immersion assay; type: in vivo, mouse; settings: for Antinociception effect (% MPE): 10 mg/kg s.c., 56 °C; for Blockage of the morphine-mediated antinociception: 10 mg/kg s.c. in the presence of morphine (10 mg/kg)
Outline: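 Male Swiss-Webster mice (23–35 g, 7–8 weeks), n = 5 per group. Single test-compound dose of 10 mg/kg given subcutaneously at time 0. Tail-flick latency measured in water at 56 ± 0.1 °C. Saline served as negative control and morphine as positive control. Response expressed as % maximum possible effect, reported as mean ± SD.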

KOR [2] = target: T2, KOR (Mus musculus, UniProt P33534); assay: Radioligand competition binding assay, KOR
[3] = Solubility observed during testing; type: physicochemical; settings: during binding/functional testing
MOR [4] = target: T3, MOR (Mus musculus, UniProt P42866); assay: Radioligand competition binding assay, MOR; settings: for Selectivity δ/μ: ratio of Ki values DOR/MOR; for Selectivity κ/μ: ratio of Ki values KOR/MOR
MOR [5] = target: T3, MOR; assay: MOR [35S]-GTPγS functional assay; type: biochemical
hERG potassium channel = hERG potassium channel (Homo sapiens, UniProt Q12809); assay: hERG automated patch-clamp assay in CHO-K1 cells; settings: ratio of hERG IC50 values vs NAN
MOR [6] = target: T3, MOR; assay: Calcium flux assay in Gqi5-transfected MOR-CHO cells; type: cell-based; settings: 0.3 nM to 3 μM
Outline: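 Gqi5 cDNA lipofected into MOR-CHO cells, 4 h at 37 °C/5% CO2, then trypsinized, plated at […] and grown to confluence. At 48 h post-transfection, cells loaded 45 min with fluo-4 AM plus probenecid in HBSS–HEPES–Ca–Mg buffer. Test compound (0.3 nM–3 μM) given for agonist activity; Ca2+ read as RFU peak. Triplicate doses; ≥4 repeats.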

morphine-pelleted mice [7] = assay: Opioid withdrawal study in chronic morphine-pelleted mice; type: in vivo, mouse
DOR [8] = target: T1, DOR; assay: DOR [35S]GTPγS functional assay; type: biochemical
KOR [9] = target: T2, KOR; assay: KOR [35S]GTPγS functional assay; type: biochemical
[10] = Metabolic stability in human liver microsomes; type: in vitro ADME
[11] = Metabolic stability in rat liver microsomes; type: in vitro ADME
morphine-pelleted mice [12] = settings: 50 mg/kg; cited from earlier work
KOR [13] = target: T2, KOR; settings: [35S]GTPγS; cited from earlier work
DOR [14] = target: T1, DOR; settings: [35S]GTPγS; cited from earlier work
MOR [15] = target: T3, MOR; settings: low MOR-expressing CHO cells and mouse thalamus; cited from earlier work

Q: Which Ki (DOR [1]) does the source give for `O=C(N[C@@H]1CC[C@@]2(O)[C@H]3Cc4ccc(O)c5c4[C@@]2(CCN3CC2CC2)[C@H]1O5)c1cccc2c(Cl)c[nH]c12` [Compound 7, 17-Cyclopropylmethyl-3,14β-dihydroxy-4,5α-epoxy-6β-(3-chloro-indole-7-carboxamido)morphinan] here?
A: 4.43 ± 1.06 nM

Q: What about the “Antinociception effect (% MPE)” value (mice) of the same compound?
A: noticeable antinociception

Q: And the Ki (KOR [2])?
A: 0.33 ± 0.05 nM

Q: What does the source list for `O=C(N[C@@H]1CC[C@@]2(O)[C@H]3Cc4ccc(O)c5c4[C@@]2(CCN3CC2CC2)[C@H]1O5)c1cccc2c([N+](=O)[O-])c[nH]c12` [Compound 9, 17-Cyclopropylmethyl-3,14β-dihydroxy-4,5α-epoxy-6β-(3-nitro-indole-7-carboxamido)morphinan]?
A: Ki (DOR [1]): 25.6 ± 8.06 nM; Antinociception effect (% MPE) (mice): noticeable antinociception

Q: For `CC(=O)c1c[nH]c2c(C(=O)N[C@@H]3CC[C@@]4(O)[C@H]5Cc6ccc(O)c7c6[C@@]4(CCN5CC4CC4)[C@H]3O7)cccc12` [Compound 11, 17-Cyclopropylmethyl-3,14β-dihydroxy-4,5α-epoxy-6β-(3-acetyl-indole-7-carboxamido)morphinan], which “Solubility observed in the in vitro assay” value [3] is on record?
A: poor solubility

Q: What about the Ki (DOR [1]) of the same compound?
A: 81.1 ± 9.98 nM

Q: And the “Selectivity δ/μ” value (MOR [4])?
A: < 1.6

Q: And the “Selectivity κ/μ” value (MOR [4])?
A: <0.3

Q: What does the source list for `Cc1c[nH]c2c(C(=O)N[C@@H]3CC[C@@]4(O)[C@H]5Cc6ccc(O)c7c6[C@@]4(CCN5CC4CC4)[C@H]3O7)cccc12` [Compound 13, 17-Cyclopropylmethyl-3,14β-dihydroxy-4,5α-epoxy-6β-(3-methyl-indole-7-carboxamido)morphinan]?
A: Ki (DOR [1]): 27.9 ± 5.93 nM; Antinociception effect (% MPE) (mice): noticeable antinociception; Selectivity δ/μ (MOR [4]): 61.3; Selectivity κ/μ (MOR [4]): 2.2

Q: For `O=C(N[C@@H]1CC[C@@]2(O)[C@H]3Cc4ccc(O)c5c4[C@@]2(CCN3CC2CC2)[C@H]1O5)c1cccc2c(C3CCCC3)c[nH]c12` [Compound 15, 17-Cyclopropylmethyl-3,14β-dihydroxy-4,5α-epoxy-6β-(3-cyclo-pentyl-indole-7-carboxamido)morphinan], which Ki (DOR [1]) is on record?
A: 9.88 ± 1.13 nM

Q: And the EC50 (MOR [5])?
A: 2.28 ± 0.59 nM

Q: For `O=C(N[C@H]1CC[C@@]2(O)[C@H]3Cc4ccc(O)c5c4[C@@]2(CCN3CC2CC2)[C@H]1O5)c1cccc2cc(Br)[nH]c12` [Compound 18, 17-Cyclopropylmethyl-3,14β-dihydroxy-4,5α-epoxy-6α-(2-bromo-indole-7-carboxamido)morphinan], which Ki (DOR [1]) is on record?
A: 6.73 ± 1 nM

Q: What about the EC50 (MOR [5]) of the same compound?
A: 2.36 ± 0.7 nM

Q: And the “Blockage of the morphine-mediated antinociception” value (shortened to “Blockage”) (mice)?
A: different degrees of inhibition of morphine’s antinociceptive effect

Q: For `Cc1cc2cccc(C(=O)N[C@H]3CC[C@@]4(O)[C@H]5Cc6ccc(O)c7c6[C@@]4(CCN5CC4CC4)[C@H]3O7)c2[nH]1.Cl` [Compound 21, 17-Cyclopropylmethyl-3,14β-dihydroxy-4,5α-epoxy-6α-(2-methyl-indole-7-carboxamido)morphinan], which “Improvement of hERG profile in comparison to NAN (fold)” value (hERG potassium channel) is on record?
A: seven-fold

Q: And the “Agonist activity to increase the intracellular calcium concentration” value (MOR [6])?
A: no obvious agonist activity

Q: What about the Ki (DOR [1]) of the same compound?
A: 16 ± 1.09 nM

Q: What about the Jumps (morphine-pelleted mice [7]; 40 mg/kg, vs 1 mg/kg naloxone) of the same compound?
A: not significantly different from those at 1 mg/kg naloxone

Q: What about the Paw tremors (morphine-pelleted mice [7]; all doses up to 80 mg/kg, vs 1 mg/kg naloxone) of the same compound?
A: significantly fewer paw tremors

Q: And the Wet-dog shakes (morphine-pelleted mice [7]; all the doses tested, vs 1 mg/kg naloxone)?
A: did not precipitate more wet-dog shakes

Q: What about the “Blockage” value (mice) of the same compound?
A: different degrees of inhibition of morphine’s antinociceptive effect

Q: And the “Selectivity δ/μ” value (MOR [4])?
A: 27.3

Q: What about the EC50 (DOR [8]; DOR EC50 (nM), mean ± SEM) of the same compound?
A: 4.99 ± 0.21 nM

Q: What about the “DOR Emax(% max of SNC80)” value (DOR [8]; relative to DOR full agonist SNC80) of the same compound?
A: 76.82 ± 4.82%

Q: And the EC50 (KOR [9]; KOR EC50 (nM), mean ± SEM)?
A: 6.65 ± 0.78 nM

Q: And the “KOR Emax(% max of U50,488H)” value (KOR [9]; relative to KOR full agonist U50,488H)?
A: 48.28 ± 1.45%

Q: And the CLint scaled [10]?
A: < 38.5 mL/min/kg

Q: And the CLint scaled [11]?
A: < 38.5 mL/min/kg

Q: With `O=C(N[C@H]1CC[C@@]2(O)[C@H]3Cc4ccc(O)c5c4[C@@]2(CCN3CC2CC2)[C@H]1O5)c1cccc2cc(-c3ccccc3)[nH]c12` [Compound 22, 17-Cyclopropylmethyl-3,14β-dihydroxy-4,5α-epoxy-6α-(2-phenyl-indole-7-carboxamido)morphinan] as the compound, how does the Ki (DOR [1]) read?
A: 5.36 ± 1 nM

Q: And the “Selectivity δ/μ” value (MOR [4])?
A: 2.2

Q: For `N#Cc1c[nH]c2c(C(=O)N[C@H]3CC[C@@]4(O)[C@H]5Cc6ccc(O)c7c6[C@@]4(CCN5CC4CC4)[C@H]3O7)cccc12` [Compound 25, 17-Cyclopropylmethyl-3,14β-dihydroxy-4,5α-epoxy-6α-(3-cyano-indole-7-carboxamido)morphinan], which Ki (DOR [1]) is on record?
A: 12.2 ± 2.2 nM

Q: What about the “Selectivity κ/μ” value (MOR [4]) of the same compound?
A: 6.3

Q: For `O=C(N[C@H]1CC[C@@]2(O)[C@H]3Cc4ccc(O)c5c4[C@@]2(CCN3CC2CC2)[C@H]1O5)c1cccc2c([N+](=O)[O-])c[nH]c12` [Compound 26, 17-Cyclopropylmethyl-3,14β-dihydroxy-4,5α-epoxy-6α-(3-nitro-indole-7-carboxamido)morphinan], which Ki (DOR [1]) is on record?
A: 21.6 ± 2.57 nM

Q: And the “Selectivity δ/μ” value (MOR [4])?
A: 20.3

Q: And the “Selectivity κ/μ” value (MOR [4])?
A: 9.2

Q: For `CC(=O)c1c[nH]c2c(C(=O)N[C@H]3CC[C@@]4(O)[C@H]5Cc6ccc(O)c7c6[C@@]4(CCN5CC4CC4)[C@H]3O7)cccc12` [Compound 28, 17-Cyclopropylmethyl-3,14β-dihydroxy-4,5α-epoxy-6α-(3-acetyl-indole-7-carboxamido)morphinan], which Ki (DOR [1]) is on record?
A: 10.9 ± 1.58 nM

Q: And the Ki (KOR [2])?
A: 6.39 ± 1.07 nM

Q: For `Cc1c[nH]c2c(C(=O)N[C@H]3CC[C@@]4(O)[C@H]5Cc6ccc(O)c7c6[C@@]4(CCN5CC4CC4)[C@H]3O7)cccc12` [Compound 30, 17-Cyclopropylmethyl-3,14β-dihydroxy-4,5α-epoxy-6α-(3-methyl-indole-7-carboxamido)morphinan], which Ki (DOR [1]) is on record?
A: 13.8 ± 4.02 nM

Q: And the “Blockage” value (mice)?
A: different degrees of inhibition of morphine’s antinociceptive effect

Q: What does the source list for `O=C(N[C@H]1CC[C@@]2(O)[C@H]3Cc4ccc(O)c5c4[C@@]2(CCN3CC2CC2)[C@H]1O5)c1cccc2cc[nH]c12` [NAN, 17-cyclopropylmethyl-3,14β-dihydroxy-4,5α-epoxy-6α-(indole-7-carboxamido)morphinan]?
A: Paw tremors (morphine-pelleted mice [12]): seemingly more paw tremors; Wet-dog shakes and jumps (morphine-pelleted mice [12]): did not induce significant wet-dog shakes and jumps; KOR Emax(% max of U50,488H) (KOR [13]): 73.90 ± 3.69%; DOR Emax(% max of SNC80) (DOR [14]): 26.67 ± 1.17%

Q: With `O=C(N[C@@H]1CC[C@@]2(O)[C@H]3Cc4ccc(O)c5c4[C@@]2(CCN3CC2CC2)[C@H]1O5)c1ccncc1` [NAP, 17-Cyclopropylmethyl-3,14β-dihydroxy-4,5α-epoxy-6β-[(4′-pyridyl)carboxamido]morphinan] as the compound, how does the “Shift of DAMGO concentration effect curve” value (MOR [15]) read?
A: parallel rightward shift in the concentration effect curve of MOR full agonist DAMGO

Q: Which “Shift of DAMGO concentration effect curve” value (MOR [15]) does the source give for `O=C(N[C@H]1CC[C@@]2(O)[C@H]3Cc4ccc(O)c5c4[C@@]2(CCN3CC2CC2)[C@H]1O5)c1cc2ccccc2cn1` [NAQ, 17-cyclopropylmethyl-3,14β-dihydroxy-4,5α-epoxy-6α-(isoquinoline-3-carboxamido)-morphinan] here?
A: parallel rightward shift in the concentration effect curve of MOR full agonist DAMGO

Q: With `C=CCN1CC[C@]23c4c5ccc(O)c4O[C@H]2C(=O)CC[C@@]3(O)[C@H]1C5` [NLX, naloxone, reference compound] as the compound, how does the Withdrawal symptoms (morphine-pelleted mice [7]; 1 mg/kg s.c.) read?
A: induced significant withdrawal symptoms
